{
  "source": "ChEMBL document CHEMBL4033712",
  "about": "“Synthesis and biological evaluation of new C-12(α/β)-(N-) sulfamoyl-phenylamino-14-deoxy-andrographolide derivatives as potent anti-cancer agents” (Bioorg Med Chem Lett, 2017)",
  "type_in_all_cases": "functional",
  "key": {"[1]": {"system": "TK-10", "test": "Anticancer activity against human TK10 cells assessed as cell growth at 10 uM after 48 hrs by sulforhodamine B assay relative to control", "details": "TK-10, 48 h, read-out: Activity", "method_in_brief": "(§1)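 NCI-60 single-dose screen: compound added at 10 µM, cultures incubated 48 h. End point by sulforhodamine B protein-binding dye. Value reported as percent growth of treated cells relative to untreated control cells.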"}, "[2]": {"system": "NCI-H522", "test": "Anticancer activity against human NCI-H522 cells assessed as cell growth at 10 uM after 48 hrs by sulforhodamine B assay relative to control", "details": "NCI-H522, 48 h, read-out: Activity", "method_in_brief": "(§2)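 Single-dose NCI-60 panel screen: compound added at 10 µM and the culture incubated 48 h. The end point was read by protein staining with sulforhodamine B. The value is percent growth of treated cells relative to untreated control cells, reported as a mean graph across the panel.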"}, "[3]": {"system": "NCI/ADR-RES", "test": "Anticancer activity against human NCI/ADR-RES cells assessed as cell growth at 10 uM after 48 hrs by sulforhodamine B assay relative to control", "details": "read-out: Activity", "method_in_brief": "as §2"}, "[4]": {"system": "MDA-MB-468", "test": "Growth inhibition of human MDA-MB-468 cells incubated for 48 hrs by sulforhodamine B assay", "details": "MDA-MB-468, 48 h", "method_in_brief": "(§3)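 NCI-60 five-dose screen at 0.01, 0.1, 1, 10 and 100 µM, 48 h incubation, sulforhodamine B end point. GI50 (50% decrease in net growth), TGI (total growth inhibition) and LC50 (net 50% loss of initial cells) taken from log concentration versus % growth inhibition curves.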"}, "[5]": {"system": "HCC 2998", "test": "Growth inhibition of human HCC2998 cells incubated for 48 hrs by sulforhodamine B assay", "details": "HCC 2998, 48 h", "method_in_brief": "as §3"}, "[6]": {"system": "Malme-3M", "test": "Anticancer activity against human MALME-3M cells assessed as cell growth at 10 uM after 48 hrs by sulforhodamine B assay relative to control", "details": "read-out: Activity", "method_in_brief": "as §2"}, "[7]": {"system": "UACC-257", "test": "Anticancer activity against human UACC257 cells assessed as cell growth at 10 uM after 48 hrs by sulforhodamine B assay relative to control", "details": "UACC-257, 48 h, read-out: Activity", "method_in_brief": "as §1"}, "[8]": {"system": "T47D", "test": "Anticancer activity against human T47D cells assessed as cell growth at 10 uM after 48 hrs by sulforhodamine B assay relative to control", "details": "read-out: Activity", "method_in_brief": "as §1"}, "[9]": {"system": "COLO 205", "test": "Anticancer activity against human COLO205 cells assessed as cell growth at 10 uM after 48 hrs by sulforhodamine B assay relative to control", "details": "COLO 205, 48 h, read-out: Activity", "method_in_brief": "as §2"}, "[10]": {"system": "HT-29", "test": "Anticancer activity against human HT-29 cells assessed as cell growth at 10 uM after 48 hrs by sulforhodamine B assay relative to control", "details": "HT-29, 48 h, read-out: Activity", "method_in_brief": "as §2"}, "[11]": {"system": "PC-3", "test": "Growth inhibition of human PC3 cells incubated for 48 hrs by sulforhodamine B assay", "details": "PC-3, 48 h", "method_in_brief": "as §3"}, "[12]": {"system": "RXF 393", "test": "Anticancer activity against human RXF393 cells assessed as cell growth at 10 uM after 48 hrs by sulforhodamine B assay relative to control", "details": "RXF 393, 48 h, read-out: Activity", "method_in_brief": "as §2"}, "[13]": {"system": "HOP-62", "test": "Anticancer activity against human HOP62 cells assessed as cell growth at 10 uM after 48 hrs by sulforhodamine B assay relative to control", "details": "HOP-62, 48 h, read-out: Activity", "method_in_brief": "as §2"}, "[14]": {"system": "HL-60(TB)", "test": "Anticancer activity against human HL-60(TB) cells assessed as cell growth at 10 uM after 48 hrs by sulforhodamine B assay relative to control", "details": "HL-60, 48 h, read-out: Activity", "method_in_brief": "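NCI-60 human tumour panel single-dose screen: cells exposed to 10 µM compound for 48 h. Growth end point read with sulforhodamine B protein-binding dye. Expressed as percent growth of treated cells versus untreated control cells.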"}, "[15]": {"system": "HCT-116", "test": "Anticancer activity against human HCT116 cells assessed as cell growth at 10 uM after 48 hrs by sulforhodamine B assay relative to control", "details": "HCT-116, 48 h, read-out: Activity", "method_in_brief": "as §2"}, "[16]": {"system": "NCI-H460", "test": "Anticancer activity against human NCI-H460 cells assessed as cell growth at 10 uM after 48 hrs by sulforhodamine B assay relative to control", "details": "NCI-H460, 48 h, read-out: Activity", "method_in_brief": "as §2"}, "[17]": {"system": "IGROV-1", "test": "Anticancer activity against human IGROV1 cells assessed as cell growth at 10 uM after 48 hrs by sulforhodamine B assay relative to control", "details": "IGROV-1, 48 h, read-out: Activity", "method_in_brief": "as §2"}, "[18]": {"system": "SK-MEL-5", "test": "Anticancer activity against human SK-MEL-5 cells assessed as cell growth at 10 uM after 48 hrs by sulforhodamine B assay relative to control", "details": "SK-MEL-5, 48 h, read-out: Activity", "method_in_brief": "as §2"}, "[19]": {"system": "OVCAR-3", "test": "Anticancer activity against human OVCAR3 cells assessed as cell growth at 10 uM after 48 hrs by sulforhodamine B assay relative to control", "details": "OVCAR-3, 48 h, read-out: Activity", "method_in_brief": "as §2"}, "[20]": {"system": "MDA-MB-435", "test": "Anticancer activity against human MDA-MB-435 cells assessed as cell growth at 10 uM after 48 hrs by sulforhodamine B assay relative to control", "details": "MDA-MB-435, 48 h, read-out: Activity", "method_in_brief": "as §2"}, "[21]": {"system": "NCI/ADR-RES", "test": "Growth inhibition of human NCI/ADR-RES cells incubated for 48 hrs by sulforhodamine B assay", "method_in_brief": "as §3"}, "[22]": {"system": "A498", "test": "Anticancer activity against human A498 cells assessed as cell growth at 10 uM after 48 hrs by sulforhodamine B assay relative to control", "details": "A498, 48 h, read-out: Activity", "method_in_brief": "as §2"}, "[23]": {"system": "UACC-62", "test": "Anticancer activity against human UACC62 cells assessed as cell growth at 10 uM after 48 hrs by sulforhodamine B assay relative to control", "details": "UACC-62, 48 h, read-out: Activity", "method_in_brief": "as §1"}, "[24]": {"system": "NCI-H226", "test": "Anticancer activity against human NCI-H226 cells assessed as cell growth at 10 uM after 48 hrs by sulforhodamine B assay relative to control", "details": "NCI-H226, 48 h, read-out: Activity", "method_in_brief": "as §2"}, "[25]": {"system": "OVCAR-8", "test": "Anticancer activity against human OVCAR8 cells assessed as cell growth at 10 uM after 48 hrs by sulforhodamine B assay relative to control", "details": "OVCAR-8, 48 h, read-out: Activity", "method_in_brief": "as §2"}, "[26]": {"system": "DU-145", "test": "Anticancer activity against human DU145 cells assessed as cell growth at 10 uM after 48 hrs by sulforhodamine B assay relative to control", "details": "DU-145, 48 h, read-out: Activity", "method_in_brief": "as §2"}, "[27]": {"system": "RPMI-8226", "test": "Anticancer activity against human RPMI8226 cells assessed as cell growth at 10 uM after 48 hrs by sulforhodamine B assay relative to control", "details": "RPMI-8226, 48 h, read-out: Activity", "method_in_brief": "as §2"}, "[28]": {"system": "M14", "test": "Anticancer activity against human M14 cells assessed as cell growth at 10 uM after 48 hrs by sulforhodamine B assay relative to control", "details": "M14, 48 h, read-out: Activity", "method_in_brief": "as §2"}, "[29]": {"system": "ACHN", "test": "Anticancer activity against human ACHN cells assessed as cell growth at 10 uM after 48 hrs by sulforhodamine B assay relative to control", "details": "read-out: Activity", "method_in_brief": "as §2"}, "[30]": {"details": "read-out: LC50 (the source's name)"}},
  "data": [
    {"smiles": "C=C1CC[C@@H]2[C@](C)(COC(C)=O)[C@H](OC(C)=O)CC[C@@]2(C)[C@H]1CC(Nc1ccc(S(=O)(=O)Nc2nccc(C)n2)cc1)C1=CCOC1=O", "note": "(some centres not stated)", "values": [
      {"measurement": "growth at 10 µM", "setting": "[1]", "value": 83, "unit": "%"},
      {"measurement": "growth at 10 µM", "setting": "[2]", "value": -50.6, "unit": "%"},
      {"measurement": "growth at 10 µM", "setting": "[3]", "value": 20.9, "unit": "%"},
      {"measurement": "GI50", "setting": "[4]", "value": 1.99, "unit": "µM"},
      {"measurement": "TGI", "setting": "[4]", "value": 4.3, "unit": "µM"},
      {"measurement": "CC50", "setting": "[4]; [30]", "value": 9.3, "unit": "µM"},
      {"measurement": "GI50", "setting": "[5]", "value": 4.98, "unit": "µM"},
      {"measurement": "TGI", "setting": "[5]", "value": 17.9, "unit": "µM"},
      {"measurement": "CC50", "setting": "[5]; [30]", "value": 48.1, "unit": "µM"},
      {"measurement": "growth at 10 µM", "setting": "[6]", "value": -0.7, "unit": "%"},
      {"measurement": "growth at 10 µM", "setting": "[7]", "value": 48.5, "unit": "%"},
      {"measurement": "growth at 10 µM", "setting": "[8]", "value": 69.1, "unit": "%"},
      {"measurement": "growth at 10 µM", "setting": "[9]", "value": 9.64, "unit": "%"},
      {"measurement": "growth at 10 µM", "setting": "[10]", "value": -28.2, "unit": "%"},
      {"measurement": "GI50", "setting": "[11]", "value": 4.46, "unit": "µM"},
      {"measurement": "TGI", "setting": "[11]", "value": 15.7, "unit": "µM"},
      {"measurement": "CC50", "setting": "[11]; [30]", "value": 43.3, "unit": "µM"},
      {"measurement": "growth at 10 µM", "setting": "[12]", "value": -38.3, "unit": "%"},
      {"measurement": "growth at 10 µM", "setting": "[13]", "value": 156, "unit": "%"},
      {"measurement": "growth at 10 µM", "setting": "[14]", "value": -17.3, "unit": "%"},
      {"measurement": "growth at 10 µM", "setting": "[15]", "value": -32.2, "unit": "%"},
      {"measurement": "growth at 10 µM", "setting": "[16]", "value": 46.9, "unit": "%"},
      {"measurement": "growth at 10 µM", "setting": "[17]", "value": 25.8, "unit": "%"},
      {"measurement": "growth at 10 µM", "setting": "[18]", "value": 45, "unit": "%"},
      {"measurement": "growth at 10 µM", "setting": "[19]", "value": -45, "unit": "%"},
      {"measurement": "growth at 10 µM", "setting": "[20]", "value": 0.23, "unit": "%"},
      {"measurement": "GI50", "setting": "[21]", "value": 2.94, "unit": "µM"},
      {"measurement": "LC50 (concentration giving net 50% loss of initial cells)", "setting": "[21]", "value": "> 100", "unit": "µM"},
      {"measurement": "TGI", "setting": "[21]", "value": 13.5, "unit": "µM"},
      {"measurement": "growth at 10 µM", "setting": "[22]", "value": 96.8, "unit": "%"},
      {"measurement": "growth at 10 µM", "setting": "[23]", "value": 24.2, "unit": "%"},
      {"measurement": "growth at 10 µM", "setting": "[24]", "value": -12.1, "unit": "%"},
      {"measurement": "growth at 10 µM", "setting": "[25]", "value": 10.5, "unit": "%"},
      {"measurement": "growth at 10 µM", "setting": "[26]", "value": 38.5, "unit": "%"},
      {"measurement": "growth at 10 µM", "setting": "[27]", "value": -5.56, "unit": "%"},
      {"measurement": "growth at 10 µM", "setting": "[28]", "value": 11.2, "unit": "%"},
      {"measurement": "growth at 10 µM", "setting": "[29]", "value": -37.2, "unit": "%"}
    ]}
  ]
}
